Measured values: ChEMBL document CHEMBL1765020, “Synthesis and structure-affinity relationships of novel dibenzylideneacetone derivatives as probes for β-amyloid plaques” (J Med Chem, 2011)

Key:
Intestine [1] = test: Biodistribution in ddY mouse intestine at 1 uCi/100 uL, iv after 2 mins by gamma counting; type: ADME, organism-based; settings: in vivo
Method in brief: (§1)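 Normal female ddY mice (5 weeks, about 20 g; n = 4 per group) received radiotracer iv. Organs were removed and weighed at 2–120 min and counted in a γ-counter. Percent dose per gram of wet tissue was calculated against diluted aliquots of the injected material and reported as mean ± SD.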

Brain [2] = test: Biodistribution in ddY mouse brain at 1 uCi/100 uL, iv after 2 mins by gamma counting; type: ADME, organism-based; settings: in vivo; method in brief: as §1
Thyroid gland [3] = test: Biodistribution in ddY mouse thyroid at 1 uCi/100 uL, iv after 15 mins by gamma counting; type: ADME, organism-based; settings: in vivo, 0.25 h
Brain [4] = test: Biodistribution in ddY mouse brain at 1 uCi/100 uL, iv after 30 mins by gamma counting; type: ADME, organism-based; settings: in vivo, 0.5 h; method in brief: as §1
Intestine [5] = test: Biodistribution in ddY mouse intestine at 1 uCi/100 uL, iv after 60 mins by gamma counting; type: ADME, organism-based; settings: in vivo, 1 h; method in brief: as §1
Spleen [6] = test: Biodistribution in ddY mouse spleen at 1 uCi/100 uL, iv after 30 mins by gamma counting; type: ADME, organism-based; settings: in vivo, 0.5 h
Lung [7] = test: Biodistribution in ddY mouse lung at 1 uCi/100 uL, iv after 120 mins by gamma counting; type: ADME, organism-based; settings: in vivo, 2 h
[8] = Partition coefficient, log D of the compound; type: physicochemical; settings: octanol/water
Method in brief: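 Radiotracer partitioned between n-octanol and PBS: vortexed 3 min at room temperature, centrifuged 5 min at 3000 rpm. Weighed samples of the octanol (100 μL) and buffer (500 μL) layers were counted. log D is the log of the ratio of counts per gram, octanol versus PBS.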

Liver [9] = test: Biodistribution in ddY mouse liver at 1 uCi/100 uL, iv after 60 mins by gamma counting; type: ADME, organism-based; settings: in vivo, 1 h
Stomach [10] = test: Biodistribution in ddY mouse stomach at 1 uCi/100 uL, iv after 30 mins by gamma counting; type: ADME, organism-based; settings: in vivo, 0.5 h
Thyroid gland [11] = test: Biodistribution in ddY mouse thyroid at 1 uCi/100 uL, iv after 120 mins by gamma counting; type: ADME, organism-based; settings: in vivo, 2 h
Liver [12] = test: Biodistribution in ddY mouse liver at 1 uCi/100 uL, iv after 120 mins by gamma counting; type: ADME, organism-based; settings: in vivo, 2 h
Intestine [13] = test: Biodistribution in ddY mouse intestine at 1 uCi/100 uL, iv after 30 mins by gamma counting; type: ADME, organism-based; settings: in vivo, 0.5 h; method in brief: as §1
Spleen [14] = test: Biodistribution in ddY mouse spleen at 1 uCi/100 uL, iv after 60 mins by gamma counting; type: ADME, organism-based; settings: in vivo, 1 h
Spleen [15] = test: Biodistribution in ddY mouse spleen at 1 uCi/100 uL, iv after 15 mins by gamma counting; type: ADME, organism-based; settings: in vivo, 0.25 h
Stomach [16] = test: Biodistribution in ddY mouse stomach at 1 uCi/100 uL, iv after 60 mins by gamma counting; type: ADME, organism-based; settings: in vivo, 1 h
Intestine [17] = test: Biodistribution in ddY mouse intestine at 1 uCi/100 uL, iv after 15 mins by gamma counting; type: ADME, organism-based; settings: in vivo, 0.25 h; method in brief: as §1
Stomach [18] = test: Biodistribution in ddY mouse stomach at 1 uCi/100 uL, iv after 15 mins by gamma counting; type: ADME, organism-based; settings: in vivo, 0.25 h
Lung [19] = test: Biodistribution in ddY mouse lung at 1 uCi/100 uL, iv after 15 mins by gamma counting; type: ADME, organism-based; settings: in vivo, 0.25 h
Brain [20] = test: Biodistribution in ddY mouse brain at 1 uCi/100 uL, iv after 120 mins by gamma counting; type: ADME, organism-based; settings: in vivo, 2 h; method in brief: as §1
Kidney [21] = test: Biodistribution in ddY mouse kidney at 1 uCi/100 uL, iv after 2 mins by gamma counting; type: ADME, organism-based; settings: in vivo; method in brief: as §1
Blood [22] = test: Biodistribution in ddY mouse blood at 1 uCi/100 uL, iv after 30 mins by gamma counting; type: ADME, organism-based; settings: in vivo, 0.5 h; method in brief: as §1
Kidney [23] = test: Biodistribution in ddY mouse kidney at 1 uCi/100 uL, iv after 60 mins by gamma counting; type: ADME, organism-based; settings: in vivo, 1 h
Stomach [24] = test: Biodistribution in ddY mouse stomach at 1 uCi/100 uL, iv after 120 mins by gamma counting; type: ADME, organism-based; settings: in vivo, 2 h
Lung [25] = test: Biodistribution in ddY mouse lung at 1 uCi/100 uL, iv after 30 mins by gamma counting; type: ADME, organism-based; settings: in vivo, 0.5 h
Heart [26] = test: Biodistribution in ddY mouse heart at 1 uCi/100 uL, iv after 15 mins by gamma counting; type: ADME, organism-based; settings: in vivo, 0.25 h; method in brief: as §1
Blood [27] = test: Biodistribution in ddY mouse blood at 1 uCi/100 uL, iv after 60 mins by gamma counting; type: ADME, organism-based; settings: in vivo, 1 h; method in brief: as §1
Lung [28] = test: Biodistribution in ddY mouse lung at 1 uCi/100 uL, iv after 60 mins by gamma counting; type: ADME, organism-based; settings: in vivo, 1 h
Liver [29] = test: Biodistribution in ddY mouse liver at 1 uCi/100 uL, iv after 15 mins by gamma counting; type: ADME, organism-based; settings: in vivo, 0.25 h
Heart [30] = test: Biodistribution in ddY mouse heart at 1 uCi/100 uL, iv after 2 mins by gamma counting; type: ADME, organism-based; settings: in vivo; method in brief: as §1
Brain [31] = test: Ratio of drug uptake in ddY mouse brain at 1 uCi/100 uL, iv after 2 mins to drug uptake in ddY mouse brain at 1 uCi/100 uL, iv after 60 mins; type: ADME, organism-based; settings: in vivo
Method in brief: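 Normal female ddY mice (5 weeks) received the radiotracer iv, and brain uptake (% ID/g, n = 4) was measured by gamma counting at 2 and 60 min. The index is brain uptake at 2 min divided by brain uptake at 60 min.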

Brain [32] = test: Biodistribution in ddY mouse brain at 1 uCi/100 uL, iv after 60 mins by gamma counting; type: ADME, organism-based; settings: in vivo, 1 h; method in brief: as §1
Intestine [33] = test: Biodistribution in ddY mouse intestine at 1 uCi/100 uL, iv after 120 mins by gamma counting; type: ADME, organism-based; settings: in vivo, 2 h; method in brief: as §1
Kidney [34] = test: Biodistribution in ddY mouse kidney at 1 uCi/100 uL, iv after 30 mins by gamma counting; type: ADME, organism-based; settings: in vivo, 0.5 h
Blood [35] = test: Biodistribution in ddY mouse blood at 1 uCi/100 uL, iv after 120 mins by gamma counting; type: ADME, organism-based; settings: in vivo, 2 h; method in brief: as §1
Thyroid gland [36] = test: Biodistribution in ddY mouse thyroid at 1 uCi/100 uL, iv after 30 mins by gamma counting; type: ADME, organism-based; settings: in vivo, 0.5 h
Liver [37] = test: Biodistribution in ddY mouse liver at 1 uCi/100 uL, iv after 30 mins by gamma counting; type: ADME, organism-based; settings: in vivo, 0.5 h
Thyroid gland [38] = test: Biodistribution in ddY mouse thyroid at 1 uCi/100 uL, iv after 2 mins by gamma counting; type: ADME, organism-based; settings: in vivo
Heart [39] = test: Biodistribution in ddY mouse heart at 1 uCi/100 uL, iv after 60 mins by gamma counting; type: ADME, organism-based; settings: in vivo, 1 h; method in brief: as §1
Kidney [40] = test: Biodistribution in ddY mouse kidney at 1 uCi/100 uL, iv after 15 mins by gamma counting; type: ADME, organism-based; settings: in vivo, 0.25 h; method in brief: as §1
Thyroid gland [41] = test: Biodistribution in ddY mouse thyroid at 1 uCi/100 uL, iv after 60 mins by gamma counting; type: ADME, organism-based; settings: in vivo, 1 h
Liver [42] = test: Biodistribution in ddY mouse liver at 1 uCi/100 uL, iv after 2 mins by gamma counting; type: ADME, organism-based; settings: in vivo
Blood [43] = test: Biodistribution in ddY mouse blood at 1 uCi/100 uL, iv after 2 mins by gamma counting; type: ADME, organism-based; settings: in vivo; method in brief: as §1
Heart [44] = test: Biodistribution in ddY mouse heart at 1 uCi/100 uL, iv after 120 mins by gamma counting; type: ADME, organism-based; settings: in vivo, 2 h; method in brief: as §1
Lung [45] = test: Biodistribution in ddY mouse lung at 1 uCi/100 uL, iv after 2 mins by gamma counting; type: ADME, organism-based; settings: in vivo
Blood [46] = test: Biodistribution in ddY mouse blood at 1 uCi/100 uL, iv after 15 mins by gamma counting; type: ADME, organism-based; settings: in vivo, 0.25 h; method in brief: as §1
Kidney [47] = test: Biodistribution in ddY mouse kidney at 1 uCi/100 uL, iv after 120 mins by gamma counting; type: ADME, organism-based; settings: in vivo, 2 h; method in brief: as §1
Spleen [48] = test: Biodistribution in ddY mouse spleen at 1 uCi/100 uL, iv after 120 mins by gamma counting; type: ADME, organism-based; settings: in vivo, 2 h
Spleen [49] = test: Biodistribution in ddY mouse spleen at 1 uCi/100 uL, iv after 2 mins by gamma counting; type: ADME, organism-based; settings: in vivo
Stomach [50] = test: Biodistribution in ddY mouse stomach at 1 uCi/100 uL, iv after 2 mins by gamma counting; type: ADME, organism-based; settings: in vivo
Heart [51] = test: Biodistribution in ddY mouse heart at 1 uCi/100 uL, iv after 30 mins by gamma counting; type: ADME, organism-based; settings: in vivo, 0.5 h; method in brief: as §1
Brain [52] = test: Biodistribution in ddY mouse brain at 1 uCi/100 uL, iv after 15 mins by gamma counting; type: ADME, organism-based; settings: in vivo, 0.25 h; method in brief: as §1

Drug uptake (Intestine [1]): 3.53 % ID/g | Drug uptake (Brain [2]): 4.68 % ID/g | Drug uptake (Thyroid gland [3]): 28.09 % ID/g | Drug uptake (Brain [4]): 1.38 % ID/g | Drug uptake (Intestine [5]): 23.62 % ID/g | Drug uptake (Spleen [6]): 2.22 % ID/g | Drug uptake (Lung [7]): 3.9 % ID/g | logD [8]: 3.55 | Drug uptake (Liver [9]): 22.63 % ID/g | Drug uptake (Stomach [10]): 3.17 % ID/organ | Drug uptake (Thyroid gland [11]): 72.93 % ID/g | Drug uptake (Liver [12]): 27.83 % ID/g | Drug uptake (Intestine [13]): 13.19 % ID/g | Drug uptake (Spleen [14]): 1.52 % ID/g | Drug uptake (Spleen [15]): 3.36 % ID/g | Drug uptake (Stomach [16]): 3.34 % ID/organ | Drug uptake (Intestine [17]): 10.33 % ID/g | Drug uptake (Stomach [18]): 3.82 % ID/organ | Drug uptake (Lung [19]): 7.42 % ID/g | Drug uptake (Brain [20]): 0.54 % ID/g | Drug uptake (Kidney [21]): 14.73 % ID/g | Drug uptake (Blood [22]): 4.84 % ID/g | Drug uptake (Kidney [23]): 10.46 % ID/g | Drug uptake (Stomach [24]): 4.49 % ID/organ | Drug uptake (Lung [25]): 6.18 % ID/g | Drug uptake (Heart [26]): 4.14 % ID/g | Drug uptake (Blood [27]): 3.35 % ID/g | Drug uptake (Lung [28]): 3.5 % ID/g | Drug uptake (Liver [29]): 40.83 % ID/g | Drug uptake (Heart [30]): 8.11 % ID/g | Ratio (Brain [31]): 6.59 | Drug uptake (Brain [32]): 0.71 % ID/g | Drug uptake (Intestine [33]): 41.29 % ID/g | Drug uptake (Kidney [34]): 15.54 % ID/g | Drug uptake (Blood [35]): 4.46 % ID/g | Drug uptake (Thyroid gland [36]): 27.78 % ID/g | Drug uptake (Liver [37]): 23.88 % ID/g | Drug uptake (Thyroid gland [38]): 18.2 % ID/g | Drug uptake (Heart [39]): 1.74 % ID/g | Drug uptake (Kidney [40]): 16.49 % ID/g | Drug uptake (Thyroid gland [41]): 23.96 % ID/g | Drug uptake (Liver [42]): 39.22 % ID/g | Drug uptake (Blood [43]): 7.48 % ID/g | Drug uptake (Heart [44]): 1.91 % ID/g | Drug uptake (Lung [45]): 9.67 % ID/g | Drug uptake (Blood [46]): 6.02 % ID/g | Drug uptake (Kidney [47]): 13.43 % ID/g | Drug uptake (Spleen [48]): 1.23 % ID/g | Drug uptake (Spleen [49]): 4.57 % ID/g | Drug uptake (Stomach [50]): 3.26 % ID/organ | Drug uptake (Heart [51]): 3.29 % ID/g | Drug uptake (Brain [52]): 2.62 % ID/g
SMILES: CNc1ccc(/C=C/C(=O)/C=C/c2ccc([125I])cc2)cc1
